We go through three compounds from ChEMBL document CHEMBL2010675, “Discovery of GS-9451: an acid inhibitor of the hepatitis C virus NS3/4A protease” (Bioorg Med Chem Lett, 2012).

Values after ≈ are worked out from the molar mass of the structure shown. Where only a bound is given, the exact number is not on record here.

Data set [1] has as its system Hepatitis C virus. As to the kind of experiment: Inhibition of Hepatitis C virus genotype 1b NS3/4A protease. On the set-up: species or system Hepatitis C virus subtype 1b.
In data set [2] the test system is Hepatitis C virus. The experiment in a line: Antiviral activity against Hepatitis C virus genotype 1b infected in human Huh cells by luciferase reporter gene based replicon assay. Format: functional, organism-based, Hepacivirus hominis. Put shortly:
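EC50 from a cell-based assay in Huh-luc cells carrying a subgenomic HCV genotype 1b replicon, with luciferase reporter read-out.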

Data set [3] in a line: Thermodynamic solubility of the compound at pH 7.3. The format is physicochemical. As to conditions: buffer, read-out: Therm_solubility.
Data set [4] is described as follows: Thermodynamic solubility of the compound at pH 2.2. The format is physicochemical. Conditions: buffer, read-out: Therm_solubility.
A short description of data set [5]: Permeability from apical to basolateral side in human Caco2 cells. Format: ADME, cell-based. As to conditions: Caco-2, read-out: permeability. For orientation: Caco-2 monolayers are a common model of the intestinal barrier.
A short description of data set [6]: Permeability from basolateral to apical side in human Caco2 cells. Format: ADME, cell-based. Conditions: Caco-2, read-out: permeability.
Data set [7] is described as follows: Half life in dog at 1 mg/kg, iv. On the set-up: dose 1 mg/kg, route intravenous. The format is ADME, organism-based, Canis lupus familiaris. Conditions: in vivo. Put shortly: (§1)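 Dosed at 1.0 mg/kg iv and 4.0 mg/kg po; plasma drug levels followed to derive iv t1/2, oral AUC, clearance, Vdss and oral bioavailability (F).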
The subject of data set [8] is Canis familiaris. The experiment in a line: AUC in dog at 4 mg/kg, po. As to conditions: in vivo. Also on record: dose 4 mg/kg, route oral. The format is ADME, organism-based, Canis lupus familiaris, Plasma. Put shortly: as §1
Data set [9] in a line: Clearance in dog at 1 mg/kg, iv and 4 mg/kg, po. Format: ADME, organism-based, Canis lupus familiaris. As to conditions: in vivo. The gist of the method: as §1
The nature of data set [10]: Volume of distribution at steady state in dog at 1 mg/kg, iv and 4 mg/kg, po. Format: ADME, organism-based, Canis lupus familiaris. As to conditions: in vivo, read-out: Vdss. Put shortly: as §1
The nature of data set [11]: Oral bioavailability in dog at 4 mg/kg. The format is ADME, organism-based, Canis lupus familiaris. As to conditions: in vivo. Put shortly: as §1

Regarding `CC[C@@H]1C[C@]1(NC(=O)[C@@H]1C[C@@H](Oc2cc(-c3csc(NC(C)C)n3)nc3c(Cl)c(OC)ccc23)CN1C(=O)[C@@H](NC(=O)O[C@H]1C[C@@H]2[C@H](C1)C2(F)F)C(C)(C)C)C(=O)O`, in data set [1], it took 2.6 nM to reach half-maximal inhibition (IC50). Besides, the response in [2] was half-maximal at 5 nM (EC50). The solubility thermodynamic in [3] came out at 57 µM (≈ 48.3 µg/mL); in [4] it was 20 µM (≈ 16.9 µg/mL). The Papp A→B in [5] was 4.5 ×10⁻⁶ cm/s. Further, in data set [6], the Papp B→A turned out to be 18 ×10⁻⁶ cm/s.

The compound `CC[C@@H]1C[C@]1(NC(=O)[C@@H]1C[C@@H](Oc2cc(-c3csc(NC(C)C)n3)nc3c(Cl)c(OCCN4CCCCC4)ccc23)CN1C(=O)[C@@H](NC(=O)O[C@@H]1C[C@@H]2C[C@@H]2C1)C(C)(C)C)C(=O)O` gave an IC50 in data set [1] of 25 nM. Also, a half-maximal effect in data set [2] (EC50) was put at 7.5 nM. Besides, the figures for the solubility thermodynamic in data set [3] and in data set [4] were 80 µM (≈ 72.7 µg/mL) and over 100 µM, respectively. For the same compound, the Papp A→B in data set [5] turned out to be 6.7 ×10⁻⁶ cm/s. Further, in data set [6], the Papp B→A was found to be 20 ×10⁻⁶ cm/s. Also, the half-life in data set [7] is 3 h. The AUC in data set [8] is 19.7 µM·h. The compound also had a clearance in data set [9] of 2.17 mL/min/kg. The Vd in data set [10] was determined as 0.39 L/kg. The bioavailability in data set [11] turned out to be 32%.

Compound `CC[C@@H]1C[C@]1(NC(=O)[C@@H]1C[C@@H](Oc2cc(-c3csc(NC(C)C)n3)nc3c(Cl)c(OC)ccc23)CN1C(=O)[C@@H](NC(=O)O[C@@H]1C[C@@H]2[C@H](C1)C2(F)F)C(C)(C)C)C(=O)O` displayed a concentration for half-maximal inhibition (IC50) in [1] of 5 nM. In addition, the EC50 in data set [2] was determined as 115 nM. Also, the solubility thermodynamic in [3] was 9 µM (≈ 7.63 µg/mL); in [4], under 6 µM. In data set [5], the Papp A→B is 6.8 ×10⁻⁶ cm/s. In addition, in data set [6], the Papp B→A came out at 49 ×10⁻⁶ cm/s.

Usually IC50 stands for the concentration that gives 50% inhibition. A high value points to lower potency. The term EC50 denotes the concentration that produces a half-maximal response. A lower EC50 goes with a more potent agent. In general, half-life refers to how long it takes for the measured level to halve. A high value points to slow decline. The term AUC denotes the area under the concentration-time curve, a measure of exposure. Read a low AUC as low exposure. As a reminder, the bioavailability is the share of a dose that reaches the circulation, judged against a reference dose that is usually intravenous. High values mean much systemic uptake, low ones little systemic uptake.
